Assay outcomes: PubChem BioAssay, several laboratories
CSC inhib – blocks cancer stem cells; cancer stem cell-like cells viability, luminescence; inhibition, % at 7.5 µM; 1.1% of 300,000 active; in the data active = inhibition above about 75%; inconclusive = no clear call, values can overlap the other calls; tested in HMLE shEcad cells
Calb FLC – C. albicans growth modulation with fluconazole; C. albicans CaCi-2 (fluconazole-resistant clinical isolate) + fluconazole, Alamar Blue growth, 48 h; 0.57% of 300,000 active; AID 1979; growth inhibition, % (test concentration not listed);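 active = growth inhibition above about 58% in most replicates, limit read from the data, passing the limit was not always enough; inconclusive = exactly half the replicates above a set limit; inactive = most replicates below a set limit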;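 note: all wells also contain fluconazole at 8 µg/ml as a sub-toxic cotreatment; 0% = median of DMSO wells and 100% = median of geldanamycin control wells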
T cruzi inh – blocks replication of Trypanosoma cruzi; T. cruzi beta-gal in NIH3T3, luminescence, 90 h; inhibition, % (test concentration not listed); 1.4% of 300,000 active;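 active = mean inhibition across valid replicates above about 55%, limit read from the data; inconclusive = mean below that limit but half or more replicates reach it; inactive = mean below it, under half of replicates reach it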;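 note: signal also drops with host cell toxicity which is not excluded here; 0% = plate median of DMSO wells and 100% = zero luminescence signal; higher percent means less beta-gal luminescence so fewer parasites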
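Incubation – ≥90 h infection period, 3 h prior cell attachment · System – NIH/3T3 fibroblasts plus reporter T. cruzi · Doses – compound pinned at 50 nL/well, DMSO · Read-out basis – percent inhibition of parasite-derived β-gal signal · Signal – luminescent β-galactosidase signal after 60 min lysis · Also added – 5000 T. cruzi trypomastigotes/well · Medium – Low-serum DMEM with 2% FBS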
Mdm2-MdmX inh – disrupts the human Mdm2-MdmX interaction; 3% of 330,000 active; inhibition, % at 8 µM; AID 485346; SaOS-2 split-luciferase Mdm2/MdmX complementation, luminescence; O15151+Q00987;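 active = inhibition of at least 50% at 8 µM in the primary screen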
Target sequence (O15151 whole entry, looked up): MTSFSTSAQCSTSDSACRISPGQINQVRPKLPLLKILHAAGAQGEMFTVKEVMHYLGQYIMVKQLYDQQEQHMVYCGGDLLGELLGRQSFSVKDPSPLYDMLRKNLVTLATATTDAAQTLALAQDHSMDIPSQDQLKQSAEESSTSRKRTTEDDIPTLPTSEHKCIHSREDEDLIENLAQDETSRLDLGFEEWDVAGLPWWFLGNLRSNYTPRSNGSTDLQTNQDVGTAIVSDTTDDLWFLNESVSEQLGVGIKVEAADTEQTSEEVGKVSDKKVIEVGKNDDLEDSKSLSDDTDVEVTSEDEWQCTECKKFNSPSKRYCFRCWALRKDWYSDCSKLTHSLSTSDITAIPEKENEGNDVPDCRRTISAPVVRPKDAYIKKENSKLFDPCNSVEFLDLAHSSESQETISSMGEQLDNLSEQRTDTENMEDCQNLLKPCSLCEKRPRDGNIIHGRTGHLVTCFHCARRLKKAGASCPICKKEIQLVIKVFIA
Target sequence (Q00987 whole entry, looked up): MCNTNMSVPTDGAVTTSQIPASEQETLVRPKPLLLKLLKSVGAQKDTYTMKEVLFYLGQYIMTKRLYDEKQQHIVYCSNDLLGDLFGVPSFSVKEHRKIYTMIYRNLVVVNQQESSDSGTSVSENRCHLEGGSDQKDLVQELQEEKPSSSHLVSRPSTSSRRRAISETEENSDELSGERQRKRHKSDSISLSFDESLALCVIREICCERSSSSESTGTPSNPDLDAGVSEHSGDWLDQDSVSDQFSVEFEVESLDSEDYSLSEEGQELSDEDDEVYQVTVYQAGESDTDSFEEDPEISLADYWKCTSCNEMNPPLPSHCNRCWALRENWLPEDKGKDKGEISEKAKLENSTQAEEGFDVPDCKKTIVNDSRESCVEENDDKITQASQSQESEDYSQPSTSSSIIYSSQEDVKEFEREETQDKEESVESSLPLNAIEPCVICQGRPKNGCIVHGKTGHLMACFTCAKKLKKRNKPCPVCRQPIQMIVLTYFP
SKKanGAS inh – inhibitors of SKKanGAS S. pyogenes growth in kanamycin (SK-promoter or general growth effect); BacTiter-Glo, 6 h; inhibition, % at 7.5 µM; 1.3% of 300,000 active; AID 1662;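 active = mean replicate score, as percent of positive control median, at least 50; inconclusive = mean below 50 but one replicate at or above 50; inactive = mean and every replicate below 50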;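 note: strain carries kanamycin resistance gene driven by streptokinase promoter and grows in 40 µg/ml kanamycin; loss of luminescence reflects streptokinase promoter inhibition or plain growth inhibition; 0% = median of DMSO wells and 100% = positive control at its reference dose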
Beta apoptosis – beta cell apoptosis inhibition. INS-1E cytokine-induced death, ATP luminescence, 48 h; percent of positive-control rescue, neutral wells zero. protection from apoptosis, % (no concentration beside the values). 0.8% of 300,000 active. AID 435005;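 active = Every replicate reaches about 75%, or at least half do and their mean reaches it too, limit read from the data; inconclusive = At least half of replicates reach the limit but their mean does not; inactive = Under half of replicates reach the limit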;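 note: 0% = cytokine-treated negative control wells and 100% = positive control rescue; higher means more ATP so stronger rescue from cytokine killing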
Mdm2-MdmX conf – human Mdm2/MdmX binding inhibition, confirmed. shares compounds with Mdm2-MdmX inh. luminescent assay. inhibition, % at 8 µM. 55% of 10,000 active; in the data active = inhibition above about 40%
Full FLuc ctr – inhibits full-length luciferase, flagging false Mdm2/MdmX hits. shares compounds with Mdm2-MdmX inh. SaOS-2 full-length luciferase counterscreen, luminescence. inhibition, % at 8 µM. 77% of 6,200 active. AID 504607;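 active = mean inhibition at 8 µM reaching about 37%, which flags the compound as non-specific, limit read from the data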;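 note: p53-null SaOS-2 cells with luciferase driven by a doxycycline-inducible promoter; compound on cells about two nights before reading with doxycycline added after day one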
Starred values were filed as active, the others as inactive; ? = inconclusive; . = no result shown. In the library only some 5.7% were active in any assay of this set; here they are far more common.

SMILES	CSC inhib	Calb FLC	T cruzi inh	Mdm2-MdmX inh	SKKanGAS inh	Beta apoptosis	Mdm2-MdmX conf	Full FLuc ctr
Cc1ccc(C)c(OCC(O)CN2CCC(CN3C(=O)c4cccc5cccc(c45)C3=O)CC2)c1 (stereo not drawn)	33.3	-0.4	51.9	59.6*	7.5	67.4	32.6	.
Oc1ccc(Br)cc1-c1nc2cnccn2c1NC1CCCCC1	26.7	-14.7	-16.3	27.9	24.8	2.1	.	.
CS(=O)(=O)c1ccc2nc(NC(=O)CCS(=O)(=O)c3ccccc3)sc2c1	29.1	8.0	-2.0	77.8*	-0.5	-5.2	73.2*	84.4*
CC(C)C(=O)NC(c1ccc(N(C)C)cc1)c1c(O)ccc2ccccc12 (stereo not drawn)	-2.4	7.0	4.0	-13.5	6.9	-1.2	.	.
O=C(NC(=S)Nc1ccc(N2CCN(C(=O)c3ccccc3)CC2)cc1)c1cccs1	.	-8.2	22.4	51.2*	23.7	.	28.8	.
CC(=O)c1nn(-c2cccc(Br)c2)cc1C(=O)c1ccc(Cl)cc1	1.4	?	2.4	52.6*	-13.8	7.1	14.0	.
CC[C@@]1(c2ccccc2OC)ON(c2ccccc2C(F)(F)F)C1=O	57.3	.	.	88.9*	.	-16.3	80.3*	51.4*
Nc1c(C(=O)Nc2ccc(F)cc2)sc(=S)n1-c1ccccc1F	0.1	-6.9	20.3	71.6*	-1.2	-11.2	2.8	.
COc1ccc(CN(C(=O)CSc2nnc(-c3c[nH]c4ccccc34)o2)c2ccc(F)cc2)cc1OC	65.9	-0.9	50.6	66.1*	21.8	-17.4	74.0*	70.3*
Cc1nc2ccc(S(=O)(=O)NCC(=O)Nc3ccc(F)cc3)cc2s1	-5.6	-12.9	-9.2	17.6	1.7	0.4	.	.
COc1cc(-c2nnc(SCC(=O)N(Cc3ccccc3)C(C)(C)C)o2)cc(OC)c1OC	70.9	7.8	26.2	51.1*	2.8	11.0	42.1*	91.4*
N#Cc1ccc(Nc2nc(-c3ccc(O)cc3O)cs2)cc1C(F)(F)F	84.7*	.	.	68.8*	.	8.1	60.8*	55.0*
O=C(Nc1cccnc1)c1cccs1	17.4	-3.6	-49.2	77.3*	-1.7	89.0*	70.2*	39.5*
Cc1ccc(S(=O)(=O)n2ccc3c(OCCOCCSCC(NC(=O)OC(C)(C)C)C(=O)O)cccc32)cc1 (stereo not drawn)	5.0	39.5	7.5	12.4	18.9	-13.4	.	.
Cc1ccc2c(c1)c1c(n2CC(O)CNC2CCCC2)CCCC1 (stereo not drawn)	7.8	-9.6	22.0	56.5*	2.4	-19.7	39.6	77.2*
O=C(Oc1ccccc1)N1CCOCC1	-22.2	-3.3	-17.3	26.9	10.3	-2.0	.	.
CCOc1cc(/C=C2\CN(CC)C/C(=C\c3ccc(O)c(OCC)c3)C2=O)ccc1O	.	2.2	11.3	96.4*	6.2	.	96.5*	56.8*
C=C(C)c1sc(-c2ccc(Cl)cc2)nc1C	-5.4	9.4	-14.6	-37.7	3.0	-19.2	.	.
COc1ccc(/C=C(\NC(=O)c2ccccc2)C(=O)NCCN2CCOCC2)cc1	-2.8	5.5	-7.0	2.5	-1.3	-5.4	.	.
O=C(/C(=C/c1ccc(Cl)cc1)c1nc2ccccc2[nH]1)c1cccs1	93.1*	35.3	59.1*	81.1*	0.4	126.0*	100.2*	50.7*
CC(C)C(=O)Nc1ccc(N2CCOCC2)c(S(=O)(=O)Nc2ccccc2Cl)c1	-16.0	.	.	22.8	.	-9.7	.	.
CC(C)(C)C(=O)NN=C1CCC(c2ccccc2)CC1 (stereo not drawn)	-6.7	14.2	2.7	23.3	4.6	-2.6	.	.
O=C(NCC1CCCO1)c1ccc(-c2ccccc2Cl)o1 (stereo not drawn)	-8.6	4.1	-5.8	-85.8	-8.6	.	.	.
CC(=O)Nc1ccc(NC(=O)c2nc(S(=O)(=O)Cc3cccc(C)c3)ncc2Cl)cc1	91.4*	-7.1	8.0	86.4*	3.4	-6.1	66.0*	51.2*
COc1ccc(-c2sc3cc(OC)c(OC)cc3c2C#CCCO)cc1	64.2	.	.	37.2	.	-0.9	.	.
SMILES	CSC inhib	Calb FLC	T cruzi inh	Mdm2-MdmX inh	SKKanGAS inh	Beta apoptosis	Mdm2-MdmX conf	Full FLuc ctr
CCCCOc1ccccc1C(=O)N(Cc1ccc(C)o1)C1CCS(=O)(=O)C1 (stereo not drawn)	-5.8	4.8	-1.3	10.6	-3.2	-7.0	.	.
O=C(CCc1ccccc1)NCC(c1ccco1)N1CCc2ccccc21 (stereo not drawn)	5.6	-5.2	6.3	52.9*	3.1	7.9	75.9*	65.7*
CC(C)c1cc(C(=O)Nc2ccc3c(c2)OCO3)no1	0.8	-5.9	-1.8	-110.0	-6.2	3.4	.	.
COc1ccc(C)cc1NC(=O)Nc1ccc(Br)cn1	-7.3	3.3	-6.8	23.9	-7.2	-8.6	.	.
Cn1nnnc1SCC(=O)N1CCN(S(=O)(=O)c2ccc(Cl)cc2)CC1	-6.1	13.5	2.8	69.6*	-11.4	.	-8.1	.
CCOc1ccc(S(=O)(=O)N2CCCCC2)cc1NC(=O)CN1C(=O)NC(CC)(c2ccccc2)C1=O (stereo not drawn)	-0.3	-8.4	11.5	35.7	21.3	.	.	.
Cc1cc(C)c2c(N=NN3CCCCC3)[nH]nc2n1	-1.3	-20.6	14.1	13.8	3.8	.	.	.
O=C(Cc1ccc(-n2cccc2)cc1)NCc1cccs1	52.6	-3.7	-6.9	54.7*	-1.7	1.8	46.5*	67.3*
CCOC(=O)c1c(NC(=O)Cn2nc([N+](=O)[O-])c(Br)c2C)sc2c1CCC(C)C2 (stereo not drawn)	18.2	2.2	-18.7	58.1*	-6.0	7.2	8.8	.
CN(C)CCCN(Cc1cc2cc3c(cc2[nH]c1=O)OCO3)C(=S)Nc1cccc(Cl)c1	.	0.7	19.7	58.9*	-4.1	-6.1	29.2	.
CCCCn1c(N)c(N(CCC(C)C)C(=O)COC(=O)/C=C/c2ccc(F)cc2)c(=O)[nH]c1=O	-6.6	.	.	20.1	.	-6.1	.	.
CC(C)c1ccc(/C=C(\c2nc3ccccc3[nH]2)S(=O)(=O)c2ccccc2)cc1	46.4	-1.8	49.2	100.3*	6.2	102.3*	100.2*	52.7*
O=C(N/N=C/c1cc(Cl)cc([N+](=O)[O-])c1O)c1cc(-c2ccccn2)nc2ccccc12	45.3	3.9	20.8	58.6*	?	68.3	1.6	.
Cc1cc(C)c(NC(=O)CN(C)CC(=O)N(C)CC(=O)Nc2c(Cl)cccc2Cl)c(C)c1	.	.	.	-15.2	.	.	.	.
COC(=O)c1ccc(C(=O)N(Cc2ccccc2)c2ccccc2)cc1	-2.0	17.4	8.2	46.9	4.5	1.1	.	.
Cc1ccc([N+](=O)[O-])cc1N(CC(=O)Nc1ccc(S(=O)(=O)Nc2cccc(C(F)(F)F)c2)cc1)S(C)(=O)=O	100.2*	1.1	61.2*	55.0*	?	99.4*	45.1*	39.2*
COc1cccc(NC(=O)Nc2cc(C(=O)O)ccc2C)c1	-8.5	-12.3	-3.6	-4.9	0.5	-6.7	.	.
COc1ccc(C(CC(=O)Nc2cc(C)ccn2)N2Cc3ccccc3C2=O)cc1 (stereo not drawn)	-12.2	-1.5	4.1	-15.0	-2.0	-0.4	.	.
